# Source: PMC3384366 (International Journal of Nanomedicine, 2012)
# How the values were obtained:
# [1] = Oral pharmacokinetics of curcumin in plasma of freely mobile rats; format: in vivo, Male Sprague-Dawley rats; conditions: for AUC/dose: mean ± SEM, n = 4
# Outline: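 Male Sprague-Dawley rats (215 ± 10 g) had jugular catheters placed under pentobarbital (50 mg/kg ip) and were used freely moving one day later. They were dosed by gavage at 1 g/kg. Heparinized jugular blood was drawn from 15 to 480 min, and plasma was stored at −20°C. Samples were assayed by HPLC with an internal standard (425 nm; acetonitrile/10 mM phosphate pH 3.5). Noncompartmental analysis, n = 4.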
# reverted rat gut sacs = test: Ex vivo curcumin absorption using reverted rat gut sacs; format: in vitro ADME, Male Sprague-Dawley rats; conditions: serosal fluid + sac tissue; 100 μg/mL, 60 minutes, 37°C; mean ± SE, n = 4
# Outline: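 Rats (210 ± 10 g) killed by i.p. urethane/α-chloralose overdose. Small intestine rinsed with 0.9% saline, split into duodenum, jejunum and ileum in 37°C TC-199 (pH 7.4), everted, and tied into ~2 cm medium-filled sacs. Sacs shaken at 37°C in TC-199 with added 100 μg/mL test compound or nanoformulation, 1 h. Serosal fluid and acetonitrile-homogenized tissue protein-precipitated with internal standard, then analysed by HPLC; amounts summed.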
# [2] = Cumulative excretion of curcumin in feces and urine; format: in vivo, Male Sprague-Dawley rats; conditions: rat, oral, 1 g/kg; collected up to 72 hours
# [3] = male, Sprague-Dawley, rat, plasma, po, 1 g/kg
smiles,measurement,setting,value
COc1cc(/C=C/C(=O)CC(=O)/C=C/c2ccc(O)c(OC)c2)ccc1O [Curcumin],AUC,[1]; [3],104 ng·h/mL
same,Cmax,[1]; [3],28 ± 10 ng/mL
same,Tmax,[1]; [3],45 min
same,Time for which curcumin could be detected in plasma after oral ingestion,"[1]; rat plasma, oral, 1 g/kg (b48 prints 1 mg/kg)",6 h
same,AUC/dose,"[1]; rat plasma, oral, 1 g/kg",0.0062 ± 0.003
same,AUC/dose,"[1]; rat plasma, oral, 1 g/kg, listed as curcumin alone",0.0062
same,"Curcumin amount after incubation, duodenum",reverted rat gut sacs,0.47 ± 0.04 µg
same,"Curcumin amount after incubation, ileum",reverted rat gut sacs,0.85 ± 0.02 µg
same,"Curcumin amount after incubation, jejunum",reverted rat gut sacs,1.01 ± 0.05 µg
same,Accumulated percentage of curcumin in urine,[2],~0%
same,Accumulated percentage of unabsorbed curcumin in feces,[2],~90%
